Laboratory results: ChEMBL document CHEMBL4477182, “Evaluation of the Intestinal Absorption Mechanism of Casearin X in Caco-2 Cells with Modified Carboxylesterase Activity” (J Nat Prod, 2016)

Tests used:
[1] = Permeability from basolateral to apical side in human Caco2 cells assessed as drug recovery at 2 uM after 60 mins in absence of CES inhibitor BNPP by LC-MS method; assay type: ADME, cell-based; details: Caco-2, read-out: Drug recovery
Method in brief: (§1)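 Caco-2 monolayers grown 19−21 days on Transwell inserts. Pretreated 40 min at 37 °C with 200 μM BNPP in HBSS on both sides, or sham HBSS, then 40 min DMEM washout. Monolayers with TEER >250 Ω cm2 were dosed at 2 μM (1% DMSO) on the donor side; basolateral buffer had 4% FBS. Shaken at 37 °C. Buffer, cell and plastic extracts at 10, 60 and 120 min were measured by LC-MS for total recovery; mean(SD), n = 3.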

[2] = biological target: T1, CE2 (cocaine esterase) (Homo sapiens, UniProt O00748); assay: Drug metabolism assessed as human CE2-mediated compound hydrolysis by measuring compound half life at 1 uM incubated for 30 mins by LC-MS analysis; assay type: ADME; details: human CE2 enzyme
T1 sequence (O00748 whole entry): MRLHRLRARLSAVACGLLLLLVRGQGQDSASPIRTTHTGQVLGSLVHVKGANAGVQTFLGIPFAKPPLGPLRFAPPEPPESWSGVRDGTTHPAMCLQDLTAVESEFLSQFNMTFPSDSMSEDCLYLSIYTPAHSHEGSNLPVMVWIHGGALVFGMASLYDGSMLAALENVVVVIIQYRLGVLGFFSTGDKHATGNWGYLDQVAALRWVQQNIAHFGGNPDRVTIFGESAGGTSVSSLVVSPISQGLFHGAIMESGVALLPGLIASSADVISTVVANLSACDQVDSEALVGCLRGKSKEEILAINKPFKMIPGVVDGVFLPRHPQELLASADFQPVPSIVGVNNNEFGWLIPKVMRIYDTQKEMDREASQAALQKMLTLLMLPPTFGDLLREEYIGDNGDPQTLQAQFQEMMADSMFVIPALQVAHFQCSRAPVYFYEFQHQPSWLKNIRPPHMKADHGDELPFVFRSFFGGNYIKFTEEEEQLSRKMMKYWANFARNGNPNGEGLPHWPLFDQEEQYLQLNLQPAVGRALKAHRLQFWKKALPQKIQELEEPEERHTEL
Method in brief: (§2)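 Purified human hCE2 (0.2 μg/mL) in 90 mM KH2PO4, 40 mM KCl, pH 7.3, preincubated 5 min at 37 °C. Reaction started with 1 μM substrate (0.1% DMSO final) and sampled every 5 min to 30 min, in triplicate. Quenched with ice-cold acetonitrile and quantified by LC-MS (SIM, m/z 555 Na adduct). Half-life = ln 2 / slope of ln % remaining versus time.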

[3] = Permeability from apical to basolateral side in human Caco2 cells assessed as drug recovery at 2 uM after 10 mins in absence of CES inhibitor BNPP by LC-MS method; assay type: ADME, cell-based; details: Caco-2, read-out: Drug recovery; method in brief: as §1
[4] = Cytotoxicity against human Caco2 cells assessed as cell viability at 1 uM after 5 hrs by MTT assay relative to control; assay type: cell-based; details: Caco-2 cells, read-out: Activity
Method in brief: (§3)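 Caco-2 cells (passage 60−65) seeded at 1.14 × 10^5 cells/cm2, grown 24 h, then exposed in transport buffer (pH 7.4) to 1, 2, 3, 4, 5 and 10 μM for 5 h at 37 °C, 8% CO2. After a DPBS wash, MTT was added for 2 h. A 1% DMSO blank gave background. n = 18; ANOVA with Bonferroni test.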

[5] = Permeability from basolateral to apical side in human Caco2 cells assessed as drug recovery at 2 uM after 10 mins in presence of CES inhibitor BNPP by LC-MS method; assay type: ADME, cell-based; details: Caco-2, with BNPP (CES inhibitor), concentration not stated, read-out: Drug recovery; method in brief: as §1
[6] = Permeability from basolateral to apical side in human Caco2 cells assessed as drug recovery at 2 uM after 120 mins in presence of CES inhibitor BNPP by LC-MS method; assay type: ADME, cell-based; details: Caco-2, with BNPP (CES inhibitor), concentration not stated, read-out: Drug recovery; method in brief: as §1
[7] = Permeability from apical to basolateral side in human Caco2 cells assessed as drug recovery at 2 uM after 60 mins in presence of CES inhibitor BNPP by LC-MS method; assay type: ADME, cell-based; details: Caco-2, with BNPP (CES inhibitor), concentration not stated, read-out: Drug recovery; method in brief: as §1
[8] = Permeability from apical to basolateral side in human Caco2 cells assessed as drug recovery at 2 uM after 120 mins in absence of CES inhibitor BNPP by LC-MS method; assay type: ADME, cell-based; details: Caco-2, read-out: Drug recovery; method in brief: as §1
[9] = Permeability from basolateral to apical side in human Caco2 cells assessed as drug recovery at 2 uM after 60 mins in presence of CES inhibitor BNPP by LC-MS method; assay type: ADME, cell-based; details: Caco-2, with BNPP (CES inhibitor), concentration not stated, read-out: Drug recovery; method in brief: as §1
[10] = Permeability from apical to basolateral side in human Caco2 cells assessed as drug recovery at 2 uM after 60 mins in absence of CES inhibitor BNPP by LC-MS method; assay type: ADME, cell-based; details: Caco-2, read-out: Drug recovery; method in brief: as §1
[11] = Permeability from apical to basolateral side in human Caco2 cells assessed as drug recovery at 2 uM after 10 mins in presence of CES inhibitor BNPP by LC-MS method; assay type: ADME, cell-based; details: Caco-2, with BNPP (CES inhibitor), concentration not stated, read-out: Drug recovery; method in brief: as §1
[12] = Permeability from apical to basolateral side in human Caco2 cells assessed as drug recovery at 2 uM after 120 mins in presence of CES inhibitor BNPP by LC-MS method; assay type: ADME, cell-based; details: Caco-2, with BNPP (CES inhibitor), concentration not stated, read-out: Drug recovery; method in brief: as §1
[13] = tested on: Caco-2; assay: Cytotoxicity against human Caco2 cells assessed as reduction in cell viability after 5 hrs by MTT assay; assay type: cell-based; details: caco-2, 5 h; method in brief: as §3
[14] = Permeability from basolateral to apical side in human Caco2 cells assessed as drug recovery at 2 uM after 10 mins in absence of CES inhibitor BNPP by LC-MS method; assay type: ADME, cell-based; details: Caco-2, read-out: Drug recovery; method in brief: as §1
[15] = biological target: T1, CE2 (cocaine esterase); assay: Drug metabolism assessed as human CE2-mediated compound hydrolysis at 1 uM incubated for 30 mins measured every 5 mins by LC-MS analysis; assay type: ADME; details: human CE2 enzyme, read-out: Drug metabolism; method in brief: as §2
[16] = Cytotoxicity against human Caco2 cells assessed as cell viability at 2 uM after 5 hrs by MTT assay relative to control; assay type: cell-based; details: Caco-2 cells, read-out: Activity; method in brief: as §3
[17] = Permeability from basolateral to apical side in human Caco2 cells assessed as drug recovery at 2 uM after 120 mins in absence of CES inhibitor BNPP by LC-MS method; assay type: ADME, cell-based; details: Caco-2, read-out: Drug recovery; method in brief: as §1
[18] = biological target: T2, Cocaine esterase (Homo sapiens, UniProt O00748); assay: Drug metabolism assessed as human CE2-mediated compound hydrolysis by measuring specific activity of enzyme per mg of protein at 1 uM incubated for 30 mins; assay type: ADME; details: 0.5 h; method in brief: as §2
T2 sequence (O00748 whole entry): T1 sequence (O00748 whole entry)

recovery at 1 h, 2 µM [1]: 46.5%
half-life at 1 µM [2]: 49.5 min
recovery at 10 min, 2 µM [3]: 68.4%
recovery at 10 min, 2 µM [5]: 93.9%
recovery at 2 h, 2 µM [6]: 92.9%
recovery at 1 h, 2 µM [7]: 87.2%
recovery at 2 h, 2 µM [8]: 12%
recovery at 1 h, 2 µM [9]: 89.3%
recovery at 1 h, 2 µM [10]: 33.3%
recovery at 10 min, 2 µM [11]: 85.4%
recovery at 2 h, 2 µM [12]: 87.4%
recovery at 10 min, 2 µM [14]: 74.4%
metabolised at 0.5 h, 1 µM [15]: 30%
recovery at 2 h, 2 µM [17]: 27.6%
Drug metabolism [18]: 55.8 pmol/min
Structure (SMILES): C=C/C(C)=C\C[C@]1(C)[C@H](C)C[C@H](O)[C@@]23C(=C[C@H](OC(=O)CCC)C[C@@H]12)[C@@H](OC(=O)CCC)O[C@H]3OC(C)=O
viability at 5 h, 1 µM [4]: 98.9%
Activity [13]: Dose-dependent effect
viability at 5 h, 2 µM [16]: 97.9%
